≈ marks a conversion by molar mass, not a printed value.
Experiments:
Aspergillus niger [1] = assay: Antifungal activity against Aspergillus niger MTCC 1108 assessed as zone of inhibition at 80 uM after 48 hrs by disc diffusion method; type: functional; settings: MTCC 1108, 48 h, read-out: IZ
How it was run: (§1)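 Spores from 4-day potato dextrose agar cultures, suspended in sterile water at 1.5 × 10⁵ CFU/mL. 0.2 mL was spread on potato dextrose agar. 5 mm filter-paper discs soaked with test compound were laid on the lawn. Incubation was 48 h at 28 °C, then the inhibition zone was measured in mm. Fluconazole was the positive control and acetone the negative control.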

Escherichia coli [2] = assay: Antimicrobial activity against Escherichia coli ATCC 35218 after 24 hrs by broth micro serial dilution method; type: functional; settings: ATCC 35218, 24 h
How it was run: (§2)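 This was broth microdilution in autoclaved Mueller-Hinton broth. 150 µL of compound per well was serially diluted […], and 50 µL of test organism was added. Plates were incubated 24 h at 37 °C and optical density was read.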

Escherichia coli [3] = assay: Antimicrobial activity against Escherichia coli ATCC 35218 assessed as diameter of inhibition zone at 20 uM after 24 hrs by Kirby -Baur disc diffusion method; type: functional; settings: ATCC 35218, 24 h, read-out: DIZ
How it was run: (§3)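 Kirby-Bauer disc diffusion was used. Acetone stocks (160 µM) were serially doubled down to 80, 40 and 20 µM. 4 µL of each went onto 5 mm sterile paper discs, which were dried 30 min at 50 °C. Inoculum was 1.5 × 10⁸ CFU/mL diluted to 3 × 10² CFU/mL, and 50 µL was spread on Mueller-Hinton agar. After 24 h at 37 °C the inhibition-zone diameter was measured. Ciprofloxacin served as positive control.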

Pseudomonas aeruginosa [4] = assay: Antimicrobial activity against Pseudomonas aeruginosa ATCC 15499 assessed as diameter of inhibition zone at 40 uM after 24 hrs by Kirby -Baur disc diffusion method; type: functional; settings: ATCC 15499, 24 h, read-out: DIZ; how it was run: as §3
Pseudomonas aeruginosa [5] = assay: Antimicrobial activity against Pseudomonas aeruginosa ATCC 15499 after 24 hrs by broth micro serial dilution method; type: functional; settings: ATCC 15499, 24 h; how it was run: as §2
QG-56 = assay: Cytotoxicity against human QG56 cells after 24 hrs by MTT assay; type: functional, cell-based
How it was run: (§4)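 The MTT assay seeded 5 × 10⁴ cells per well and grew them 24 h in RPMI 1640 with compound at 2.5–200 µM. Medium without cells was the blank and adriamycin the positive control. MTT was added for 4 h at 37 °C, formazan was solubilised, and absorbance was read at 570 nm. IC50 is the concentration that cuts viability 50% against untreated cells.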

Aspergillus flavus [6] = assay: Antifungal activity against Aspergillus flavus MTCC 1021 assessed as zone of inhibition at 80 uM after 48 hrs by disc diffusion method; type: functional; settings: MTCC 1021, 48 h, read-out: IZ; how it was run: as §1
Aspergillus niger [7] = assay: Antifungal activity against Aspergillus niger MTCC 1108 assessed as zone of inhibition at 40 uM after 48 hrs by disc diffusion method; type: functional; settings: MTCC 1108, 48 h, read-out: IZ; how it was run: as §1
Bacillus cereus [8] = assay: Antimicrobial activity against Bacillus cereus MTCC 7350 after 24 hrs by broth micro serial dilution method; type: functional; settings: MTCC 7350, 24 h; how it was run: as §2
Bacillus cereus [9] = assay: Antimicrobial activity against Bacillus cereus MTCC 7350 assessed as diameter of inhibition zone at 80 uM after 24 hrs by Kirby -Baur disc diffusion method; type: functional; settings: MTCC 7350, 24 h, read-out: DIZ; how it was run: as §3
Curvularia lunata [10] = assay: Antifungal activity against Curvularia lunata MTCC 581 assessed as zone of inhibition at 20 uM after 48 hrs by disc diffusion method; type: functional; settings: MTCC 581, 48 h, read-out: IZ; how it was run: as §1
Staphylococcus aureus [11] = assay: Antimicrobial activity against Staphylococcus aureus ATCC 11632 assessed as diameter of inhibition zone at 20 uM after 24 hrs by Kirby -Baur disc diffusion method; type: functional; settings: ATCC 11632, 24 h, read-out: DIZ; how it was run: as §3
Aspergillus flavus [12] = assay: Antifungal activity against Aspergillus flavus MTCC 1021 after 48 hrs; type: functional; settings: MTCC 1021, 48 h
Aspergillus flavus [13] = assay: Antifungal activity against Aspergillus flavus MTCC 1021 assessed as zone of inhibition at 20 uM after 48 hrs by disc diffusion method; type: functional; settings: MTCC 1021, 48 h, read-out: IZ; how it was run: as §1
Salmonella typhi [14] = assay: Antimicrobial activity against Salmonella typhi ATCC 23564 assessed as diameter of inhibition zone at 40 uM after 24 hrs by Kirby -Baur disc diffusion method; type: functional, Salmonella enterica subsp. enterica serovar Typhi; settings: Salmonella enterica, ATCC 23564, 24 h; read-out: DIZ
Curvularia lunata [15] = assay: Antifungal activity against Curvularia lunata MTCC 581 after 48 hrs; type: functional; settings: MTCC 581, 48 h
Trichoderma viride [16] = assay: Antifungal activity against Trichoderma viride MTCC 1107 assessed as zone of inhibition at 80 uM after 48 hrs by disc diffusion method; type: functional; settings: MTCC 1107, 48 h, read-out: IZ; how it was run: as §1
Aspergillus niger [17] = assay: Antifungal activity against Aspergillus niger MTCC 1108 assessed as zone of inhibition at 20 uM after 48 hrs by disc diffusion method; type: functional; settings: MTCC 1108, 48 h, read-out: IZ; how it was run: as §1
Curvularia lunata [18] = assay: Antifungal activity against Curvularia lunata MTCC 581 assessed as zone of inhibition at 40 uM after 48 hrs by disc diffusion method; type: functional; settings: MTCC 581, 48 h, read-out: IZ; how it was run: as §1
Staphylococcus aureus [19] = assay: Antimicrobial activity against Staphylococcus aureus ATCC 11632 after 24 hrs by broth micro serial dilution method; type: functional; settings: ATCC 11632, 24 h; how it was run: as §2
Staphylococcus aureus [20] = assay: Antimicrobial activity against Staphylococcus aureus ATCC 11632 assessed as diameter of inhibition zone at 40 uM after 24 hrs by Kirby -Baur disc diffusion method; type: functional; settings: ATCC 11632, 24 h, read-out: DIZ; how it was run: as §3
Aspergillus niger [21] = assay: Antifungal activity against Aspergillus niger MTCC 1108 after 48 hrs; type: functional; settings: MTCC 1108, 48 h
HeLa = assay: Cytotoxicity against human HeLa cells after 24 hrs by MTT assay; type: functional, cell-based; how it was run: as §4
Pseudomonas aeruginosa [22] = assay: Antimicrobial activity against Pseudomonas aeruginosa ATCC 15499 assessed as diameter of inhibition zone at 80 uM after 24 hrs by Kirby -Baur disc diffusion method; type: functional; settings: ATCC 15499, 24 h, read-out: DIZ; how it was run: as §3
Salmonella typhi [23] = assay: Antimicrobial activity against Salmonella typhi ATCC 23564 after 24 hrs by broth micro serial dilution method; type: functional, Salmonella enterica subsp. enterica serovar Typhi; settings: Salmonella enterica, ATCC 23564, 24 h
HCT-116 = assay: Cytotoxicity against human HCT116 cells after 24 hrs by MTT assay; type: functional, cell-based; how it was run: as §4
HepG2 = assay: Cytotoxicity against human HepG2 cells after 24 hrs by MTT assay; type: functional, cell-based; how it was run: as §4
Escherichia coli [24] = assay: Antimicrobial activity against Escherichia coli ATCC 35218 assessed as diameter of inhibition zone at 80 uM after 24 hrs by Kirby -Baur disc diffusion method; type: functional; settings: ATCC 35218, 24 h, read-out: DIZ; how it was run: as §3
Pseudomonas aeruginosa [25] = assay: Antimicrobial activity against Pseudomonas aeruginosa ATCC 15499 assessed as diameter of inhibition zone at 20 uM after 24 hrs by Kirby -Baur disc diffusion method; type: functional; settings: ATCC 15499, 24 h, read-out: DIZ; how it was run: as §3
Mus musculus = assay: Antiinflammatory activity in mouse assessed as inhibition of carrageenan-induced increase in paw volume at 200 mg/kg administered 1 hr prior to carrageenan challenge measured after 3 hrs relative to control; type: functional
How it was run: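 Mice were fasted 2 h and placed in groups of five. Controls received saline i.p. Phenylbutazone was given at 100 mg/kg i.p., curcumin at 200 mg/kg i.p., and derivatives at 200 mg/kg. After 1 h, 0.1 mL of 1% carrageenan in saline was injected subplantar into the right hind paw. Paw volume was followed by plethysmometer for 3 h, and % inhibition was calculated as (Vc − Vt)/Vc × 100.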

Trichoderma viride [26] = assay: Antifungal activity against Trichoderma viride MTCC 1107 after 48 hrs; type: functional; settings: MTCC 1107, 48 h
Trichoderma viride [27] = assay: Antifungal activity against Trichoderma viride MTCC 1107 assessed as zone of inhibition at 20 uM after 48 hrs by disc diffusion method; type: functional; settings: MTCC 1107, 48 h, read-out: IZ; how it was run: as §1
Aspergillus flavus [28] = assay: Antifungal activity against Aspergillus flavus MTCC 1021 assessed as zone of inhibition at 40 uM after 48 hrs by disc diffusion method; type: functional; settings: MTCC 1021, 48 h, read-out: IZ; how it was run: as §1
Staphylococcus aureus [29] = assay: Antimicrobial activity against Staphylococcus aureus ATCC 11632 assessed as diameter of inhibition zone at 80 uM after 24 hrs by Kirby -Baur disc diffusion method; type: functional; settings: ATCC 11632, 24 h, read-out: DIZ; how it was run: as §3
Salmonella typhi [30] = assay: Antimicrobial activity against Salmonella typhi ATCC 23564 assessed as diameter of inhibition zone at 80 uM after 24 hrs by Kirby -Baur disc diffusion method; type: functional, Salmonella enterica subsp. enterica serovar Typhi; settings: Salmonella enterica, ATCC 23564, 24 h; read-out: DIZ
Curvularia lunata [31] = assay: Antifungal activity against Curvularia lunata MTCC 581 assessed as zone of inhibition at 80 uM after 48 hrs by disc diffusion method; type: functional; settings: MTCC 581, 48 h, read-out: IZ; how it was run: as §1
Salmonella typhi [32] = assay: Antimicrobial activity against Salmonella typhi ATCC 23564 assessed as diameter of inhibition zone at 20 uM after 24 hrs by Kirby -Baur disc diffusion method; type: functional, Salmonella enterica subsp. enterica serovar Typhi; settings: Salmonella enterica, ATCC 23564, 24 h; read-out: DIZ
Bacillus cereus [33] = assay: Antimicrobial activity against Bacillus cereus MTCC 7350 assessed as diameter of inhibition zone at 40 uM after 24 hrs by Kirby -Baur disc diffusion method; type: functional; settings: MTCC 7350, 24 h, read-out: DIZ; how it was run: as §3
Trichoderma viride [34] = assay: Antifungal activity against Trichoderma viride MTCC 1107 assessed as zone of inhibition at 40 uM after 48 hrs by disc diffusion method; type: functional; settings: MTCC 1107, 48 h, read-out: IZ; how it was run: as §1
Escherichia coli [35] = assay: Antimicrobial activity against Escherichia coli ATCC 35218 assessed as diameter of inhibition zone at 40 uM after 24 hrs by Kirby -Baur disc diffusion method; type: functional; settings: ATCC 35218, 24 h, read-out: DIZ; how it was run: as §3
Bacillus cereus [36] = assay: Antimicrobial activity against Bacillus cereus MTCC 7350 assessed as diameter of inhibition zone at 20 uM after 24 hrs by Kirby -Baur disc diffusion method; type: functional; settings: MTCC 7350, 24 h, read-out: DIZ; how it was run: as §3

In the case of `COc1cc(/C=C/C(CC(/C=C/c2ccc(O)c(OC)c2)=N/c2ccc(S(=O)(=O)Nc3nc(C)cc(C)n3)cc2)=N\c2ccc(S(=O)(=O)Nc3nc(C)cc(C)n3)cc2)ccc1O`, the zone of inhibition at 80 µM (Aspergillus niger [1]) is reported as 14 mm, the MIC (Escherichia coli [2]) is reported as 20 µM (≈ 17.8 µg/mL) and the zone of inhibition at 20 µM (Escherichia coli [3]) is reported as 17 mm. The zone of inhibition at 40 µM (Pseudomonas aeruginosa [4]) was 18 mm, the MIC (Pseudomonas aeruginosa [5]) was 40 µM (≈ 35.6 µg/mL) and the IC50 (QG-56) was 50 µM. The zone of inhibition at 80 µM (Aspergillus flavus [6]) was 12 mm, the zone of inhibition at 40 µM (Aspergillus niger [7]) was 12 mm and the MIC (Bacillus cereus [8]) was 40 µM (≈ 35.6 µg/mL). It also gave a zone of inhibition at 80 µM (Bacillus cereus [9]) of 21 mm, a zone of inhibition at 20 µM (Curvularia lunata [10]) of 12 mm and a zone of inhibition at 20 µM (Staphylococcus aureus [11]) of 13 mm. For the same molecule, the MIC (Aspergillus flavus [12]) was 80 µM (≈ 71.1 µg/mL), the zone of inhibition at 20 µM (Aspergillus flavus [13]) was 10 mm and the zone of inhibition at 40 µM (Salmonella typhi [14]) was 21 mm. It also gave an MIC (Curvularia lunata [15]) of 20 µM (≈ 17.8 µg/mL), a zone of inhibition at 80 µM (Trichoderma viride [16]) of 22 mm and a zone of inhibition at 20 µM (Aspergillus niger [17]) of 8 mm. It also gave a zone of inhibition at 40 µM (Curvularia lunata [18]) of 16 mm, an MIC (Staphylococcus aureus [19]) of 40 µM (≈ 35.6 µg/mL) and a zone of inhibition at 40 µM (Staphylococcus aureus [20]) of 18 mm. It also gave an MIC (Aspergillus niger [21]) of 40 µM (≈ 35.6 µg/mL), an IC50 (HeLa) of 25 µM and a zone of inhibition at 80 µM (Pseudomonas aeruginosa [22]) of 23 mm. The MIC (Salmonella typhi [23]) was 40 µM (≈ 35.6 µg/mL), the IC50 (HCT-116) was 25 µM and the IC50 (HepG2) was 50 µM. For the same molecule, the zone of inhibition at 80 µM (Escherichia coli [24]) was 23 mm, the zone of inhibition at 20 µM (Pseudomonas aeruginosa [25]) was 14 mm and the inhibition in vivo at 200 mg/kg (Mus musculus) was 40.3%. For the same molecule, the MIC (Trichoderma viride [26]) was 20 µM (≈ 17.8 µg/mL), the zone of inhibition at 20 µM (Trichoderma viride [27]) was 18 mm and the zone of inhibition at 40 µM (Aspergillus flavus [28]) was 11 mm. It also gave a zone of inhibition at 80 µM (Staphylococcus aureus [29]) of 23 mm, a zone of inhibition at 80 µM (Salmonella typhi [30]) of 24 mm and a zone of inhibition at 80 µM (Curvularia lunata [31]) of 19 mm. The zone of inhibition at 20 µM (Salmonella typhi [32]) was 17 mm, the zone of inhibition at 40 µM (Bacillus cereus [33]) was 18 mm and the zone of inhibition at 40 µM (Trichoderma viride [34]) was 19 mm. It also gave a zone of inhibition at 40 µM (Escherichia coli [35]) of 19 mm and a zone of inhibition at 20 µM (Bacillus cereus [36]) of 11 mm.

From ChEMBL document CHEMBL2384906, “Biological activity, design, synthesis and structure activity relationship of some novel derivatives of curcumin containing sulfonamides” (Eur J Med Chem, 2013)
